CFTR F508del cor – CFTR F508del correction in bronchial cells; activity (quench increase), % at 7.58 µM; 0.36% of 350,000 active; AID 720511; CFBE cells, YFP halide quenching; stimulated with forskolin plus potentiator P3; % fluorescence drop versus neutral controls;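 active means mean added fluorescence quench of at least 8% versus neutral control, with both replicates also reaching 8%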;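 further: cells transiently co-express mutant CFTR-F508del with the halide-sensitive YFP; corrector assay measuring rescue of mutant channel to the surface after 24 h compound exposure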
Cneo AK release – causes C. neoformans cell lysis; lysis activity, % at 15 µM; 0.2% of 360,000 active; AID 651654; adenylate kinase release luminescence, 4 h; normalised: neutral wells 0, clomiphene wells 100;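 active means mean lysis activity across replicates of at least 80%, whatever share of replicates individually reach that level; inactive means mean lysis activity below 80%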
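Assay system: log-phase C. neoformans yeast / Quantity: yeast cell density of 5 × 10^6 cells/mL / Medium: fresh YPD growth medium / Compound: single dose / Timing: static 4 h at 37 °C with compound, 1 h detection / Measured by: adenylate kinase release luminescence / Read-out: lysis from increased AK signal / Benchmarks: Clomiphene as positive lysis control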
rRNA inh HTS – inhibits bacterial ribosomal RNA function over humanized ribosomes; E. coli WT GFP vs humanized-ribosome RFP mutants, fluorescence, 24 h; hits give low values; DMSO median 0, no signal -100; GFP signal change (wild-type ribosome), % (test concentration not listed); 1.6% of 350,000 active; AID 720706;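 active means significant combined selectivity score with lowered wild-type GFP, culture density cut under 30%, mutant RFP and density less affected; inactive means any of these conditions unmet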
Env fusion inh – blocks HIV Env-driven cell-cell fusion. inhibition, % at 12.3 µM. 1.1% of 360,000 active. HeLa-JRFL Env/CEM21 cell fusion, luciferase;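 active means mean replicate inhibition score of at least 50 and every replicate individually at or above 50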;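 further: 0% = plate neutral controls and 100% = maraviroc near 300 nM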
INS-1E GSIS act – GLuc luminescence reporter in INS-1E cells, primary screen for activators of glucose-dependent secretion of insulin | INS-1E GLuc reporter insulin secretion, 2-3 h | activation, % at 16.6 µM | 0.61% of 370,000 active;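 active means lowest replicate activation of at least 40%, so every replicate reaches that level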;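 further: 0% = median of neutral control wells and 100% = median of IBMX positive control wells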
miR-122 sensor – blocks miR-122 activity in Huh7 sensor cells; Huh7 miR-122 Renilla luciferase sensor, 48 h; neutral wells = 0, positive control = 100; activation (reporter increase), % at 12.5 µM; 0.3% of 340,000 active; AID 602342;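 active means mean replicate activation score at least 90 and every replicate individually at or above 90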;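 further: higher luciferase means less miR-122 activity so hits act as miR-122 inhibitors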
* hit, by the source's call; i = inactive; · = no result shown; [ ] = remark or other dose. The list is not random: actives were taken first. Their share in the collection is about 3.1%.

SMILES	CFTR F508del cor	Cneo AK release	rRNA inh HTS	Env fusion inh	INS-1E GSIS act	miR-122 sensor
COc1ccccc1N(CC(=O)Nc1ccccc1)S(=O)(=O)c1cccs1	2	0	-8	-1	-27	5
C[C@@H]1CN([C@@H](C)CO)S(=O)(=O)c2ccc(C3=CCCCC3)cc2O[C@@H]1CN(C)C(=O)Cc1ccccc1	0	2	-13	-8[16.7 µM]	-23	12[16.7 µM]
COc1ccc(CN(C)C[C@H]2Oc3c(NS(=O)(=O)c4ccccc4)cccc3C(=O)N([C@@H](C)CO)C[C@@H]2C)cc1	-4	-1	1	-14[16.7 µM]	3	23[16.7 µM]
CC(=O)Nc1ccc(/C=C/c2ccc3cccc([N+](=O)[O-])c3n2)cc1	2	-1	-16*	-50	4	9
O=C(C[C@H]1CC[C@@H]2[C@H](COC[C@H](O)CN2Cc2ccccc2F)O1)N[C@H]1CCN(Cc2ccccc2)C1	1	4	0	·	3	1[16.7 µM]
O=C1C(=O)c2c(C(=O)c3ccccc3)coc2-c2ccccc21	-8	-3	-44*	·	-19	-2
O=C(CNC(=O)c1ccco1)OCc1ccc(C(=O)c2ccccc2)cc1	0	·	-33*	9	-23	·
Cc1ncc(CN2CCCC(C(=O)Nc3ccc(-c4cccc(F)c4)cc3)C2)cn1 (centres undefined)	-4	-5	-7	23	-13	-12
O=C([C@@H]1[C@@H](CO)[C@@H]2Cn3c(ccc(C4=CCCCC4)c3=O)[C@@H]2N1Cc1nccs1)N1CCOCC1	1	4	-1	·	2	5[16.7 µM]
CCNC(=O)C[C@@H]1CC[C@H]2[C@H](COc3ccc(NC(=O)Nc4ccccc4OC)cc3C(=O)N2C)O1	0	-1	-5	-3[16.7 µM]	-1	4[16.7 µM]
CC[C@@]1(C(=O)OC)N[C@H](CN(C)C(=O)c2ccccc2)[C@@H]2C(=O)N(Cc3ccccc3)C(=O)[C@@H]21	-3	1	5	41	5	·
O=C(NCC[C@H]1CC[C@@H](NS(=O)(=O)c2cccc(F)c2)[C@@H](CO)O1)C1CC1	1	2	-1	0[16.7 µM]	3	0[16.7 µM]
COc1ccc(NC(=O)c2cc(S(=O)(=O)N3CCCCC3)ccc2C)cc1S(=O)(=O)N1CCOCC1	-1	-3	9	24	-16	-12
COc1ccc(C(=O)COC(=O)/C=C/c2ccccc2[N+](=O)[O-])cc1	-1	1	-13	-120	·	0
O=C1Nc2cnc(Cl)nc2Nc2ccccc21	-4	·	3	11	87*	·
Cc1ccc(S(=O)(=O)N(C)C[C@@H]2OCCCC[C@H](C)Oc3ccc(NC(=O)Nc4c(C)noc4C)cc3C(=O)N([C@@H](C)CO)C[C@H]2C)cc1	1	1	-1	8[16.7 µM]	16	-2[16.7 µM]
CCC1=NN(C(=O)c2ccc(Br)cc2)C(O)(c2ccc(C)cc2)C1 (centres undefined)	·	·	-30*	-9	21	·
CCC(=O)N[C@H]1C=C[C@@H](CC(=O)OC)O[C@@H]1CO	5	88*	3	17[16.7 µM]	-2	5[16.7 µM]
O=C(N/N=C\c1c(O)ccc2ccccc12)c1ccc(O)cc1	-7	-6	-34	14	4	-24
CCc1cnc(N2[C@H](C#N)[C@H](c3ccc(C#Cc4ccccc4F)cc3)[C@H]2CO)s1	5	1	6	65*[16.7 µM]	0	·
C=CCn1c(SCC(=O)NCc2ccco2)nc2sc3c(c2c1=O)CCCC3	·	2	·	·	-16	7
CCOC(=O)COc1cc(-n2c(=S)[nH]c3ccccc3c2=O)c(Cl)cc1Cl	-3	·	-23*	7	-4	·
O=C(Nc1cccc(S(=O)(=O)C(F)(F)F)c1)[C@@H]1O[C@H](CO)[C@@H](O)[C@H]1O	1	-3	9	-11	43*	-3
O=C(C[C@@H]1CC[C@H](NC(=O)Nc2ccc(C(F)(F)F)cc2)[C@@H](CO)O1)NCc1cccc(F)c1	0	0	-4	12[16.7 µM]	-3	·
Cc1ccc(S(=O)(=O)/N=C2\CN(C)C(=O)N2C)cc1	4	·	5	-15	45*	·
SMILES	CFTR F508del cor	Cneo AK release	rRNA inh HTS	Env fusion inh	INS-1E GSIS act	miR-122 sensor
C[C@@H]1CN([C@@H](C)CO)C(=O)c2c(c3ccccc3n2C)-c2ccccc2CO[C@H]1CN(C)Cc1cccc(C(F)(F)F)c1	5	·	-1	57*[16.7 µM]	-2	·
C[C@@H]1CN([C@@H](C)CO)C(=O)CCCn2cc(nn2)CO[C@@H]1CN(C)C(=O)c1ccc2ccn(C)c2c1	0	·	0	·	2	-2[16.7 µM]
CN(Cc1ccccc1)C1=CC(=[N+]2CCCC2)CC(C)(C)C1	4	-1	-33*	60*	-59	-9
CCOC(=O)Cn1nnnc1CN(CCc1ccccc1)Cc1cc2cc(CC)ccc2[nH]c1=O	·	-5	·	119*	-26	1
Cc1cc(SCC(=O)NCCN2C(=O)CSC2=O)nc2c(C)cccc12	·	·	·	·	46*	·
CNC[C@@H]1OCCCC[C@@H](C)Oc2ccc(NC(=O)c3ccccc3)cc2C(=O)N([C@H](C)CO)C[C@@H]1C	1	-1	-1	7[16.7 µM]	3	-3[16.7 µM]
CCOC(=O)c1c(CN2CCCCC2)n(C)c2cc(Br)c(O)c(CN(C)C)c12	·	-3	·	·	·	-2
CCCN1[C@H](C(=O)N(C)C)[C@@H](CO)[C@@H]2Cn3c(ccc(-c4ccc(OC)cc4)c3=O)[C@@H]21	-2	-1	-3	·	7	4[16.7 µM]
CCOC(=O)c1cccc(NS(=O)(=O)c2ccc(NC(C)=O)cc2)c1	·	4	·	106*	·	67
Cc1nn(Cc2c(F)c(F)c(F)c(F)c2F)c(C)c1NC(=O)c1ccc(COc2ccc(F)cc2)o1	·	0	·	67*	-20	-2
O=C1C=C(c2ccc3c(c2)OCO3)C[C@@H](c2ccc3c(c2)OCO3)C1	1	0	5	-23	6	4
CCc1nnc(N2C(=O)c3ccccc3C2(O)c2ccccc2)s1 (centres undefined)	0	1	-8	-7	42*	·
COCC(=O)N1CC2(C1)[C@H](c1ccc(-c3cccc(C)c3)cc1)[C@H](CO)N2C(=O)C1CC1	1	·	-2	·	-9	·
COc1ccc(CCN=C(N)NS(=O)(=O)c2ccc(C)c(C)c2)cc1OC	2	3	0	13	91*	-5
Cc1ccc(C(=O)NCC(=O)OCC(=O)NC(C)c2ccccc2)s1 (centres undefined)	15*	·	-7	26	-11	·
COc1ccccc1NS(=O)(=O)c1cc(N/C(=N/S(=O)(=O)c2ccccc2)c2ccc(F)cc2)ccc1Cl	0	1	-10	4	10	117*
CCCC(=O)N1CCC2(CC1)CN(C(=O)c1ccc(F)cc1)[C@@H](CO)c1[nH]c3cc(OC)ccc3c12	-2	·	-1	·	12	·
